Results taken from ChEMBL document CHEMBL1122607, “Heterocyclic analogues of chlorcyclizine with potent hypolipidemic activity” (J Med Chem, 1984).
Where “and” joins values, the source holds several entries; their conditions need not be identical. Identical values can stand only once.

Assays:
Rattus norvegicus [1] = assay: Hypolipidemic activity was measured as reduction in rat serum cholesterol after oral administration in male Wistar rats at 100 mg / (kg day); type: functional
Summary of the method: (§1)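 Cholesterol-fed rats given the test compound orally by gavage on the last 3 days, with controls receiving vehicle (0.5% tragacanth mucilage). After overnight starvation, rats were killed under CO2 3 h after the last dose and bled by cardiac puncture. Serum cholesterol and triglyceride were measured by autoanalyzer and expressed as percentage reduction from control levels, with Student's t test.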

Rattus norvegicus [2] = assay: Hypolipidemic activity was measured as reduction in rat serum triglyceride after oral administration in male Wistar rats at 100 mg / (kg day); type: functional; summary of the method: as §1
Rattus norvegicus [3] = assay: Hypolipidemic activity was measured as reduction in rat serum cholesterol after oral administration in male Wistar rats at 100 mg/(kg day); type: functional; summary of the method: as §1
Rattus norvegicus [4] = assay: Hypolipidemic activity was measured as reduction in rat serum cholesterol after oral administration in male Wistar rats at 30 mg / (kg day); type: functional; summary of the method: as §1
Rattus norvegicus [5] = assay: Hypolipidemic activity was measured as reduction in rat serum triglyceride after oral administration in male Wistar rats at 10 mg / (kg day); type: functional; summary of the method: as §1
Rattus norvegicus [6] = assay: Hypolipidemic activity was measured as reduction in rat serum triglyceride after oral administration in male Wistar rats at 30 mg / (kg day); type: functional; summary of the method: as §1
Rattus norvegicus [7] = assay: Hypolipidemic activity was measured as reduction in rat serum cholesterol after oral administration in male Wistar rats at 10 mg / (kg day); type: functional; summary of the method: as §1
Rattus norvegicus [8] = assay: Hypolipidemic activity was measured as reduction in rat serum cholesterol after oral administration in male Wistar rats at 200 mg / (kg day); type: functional; summary of the method: as §1
Rattus norvegicus [9] = assay: Hypolipidemic activity was measured as reduction in rat serum triglyceride after oral administration in male Wistar rats at 200 mg / (kg day); type: functional; summary of the method: as §1
Rattus norvegicus [10] = assay: Minimum effective dose (MED) is the dose (mg/kg)that cause significant reduction in serum cholesterol of 30% compared to concurrent controls.; type: functional; set-up: unit: mg/kg
Summary of the method: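 MED was calculated from the log dose/response curve as the dose giving a statistically significant 30% fall in serum cholesterol versus concurrent controls. Measured in the 3-day oral cholesterol-fed rat screen, or in a 2-week test: groups of eight young male Wistar rats on cholesterol/cholic acid-supplemented or normal diet, dosed orally by gavage daily for 14 days, vehicle 0.5% tragacanth mucilage.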

[11] = The therapeutic safety margin (TSM) is the ratio of the minimum lethal dose (mg/kg)to the MED; type: ADME, organism-based; details: in vivo
Summary of the method: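 Young male Wistar rats, eight per group, on cholesterol/cholic acid-supplemented or normal diet; graded oral gavage doses daily for 14 days; vehicle controls (0.5% tragacanth mucilage). Mortalities recorded to give the minimum lethal daily dose. After overnight fasting, serum cholesterol assayed by autoanalyzer. MED is the dose giving a significant (t test) 30% cholesterol fall, from the log dose/response curve. TSM = minimum lethal dose/MED.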

Row | Structure (SMILES) | Reduction (Rattus norvegicus [1]) [%] | Reduction (Rattus norvegicus [2]) [%] | Reduction (Rattus norvegicus [3]) | Reduction (Rattus norvegicus [4]) [%] | Reduction (Rattus norvegicus [6]) [%] | also measured
1 | Cc1cc(C(OCCN2CCCC2)c2ccc(C(C)C)cc2)sn1 (centres undefined) | 30 | 2 | – | – | – | –
2 | Cc1ccccc1C(c1nccn1C)N1CCN(C)CC1 (centres undefined) | 5 | 29 | – | – | – | –
3 | CCOC(=O)N1CCN(C(c2ccc(C(C)C)cc2)c2cc(C)ns2)CC1 (centres undefined) | 10 | 6 | – | – | – | –
4 | Cc1ccc(C(c2sncc2C)N2CCN(C)CC2)cc1C (centres undefined) | – | 73 | 74% | 15 | 9 | Reduction (Rattus norvegicus [5]): 21%; Reduction (Rattus norvegicus [7]): 20%
5 | COc1ccc(C(c2cc(C)ns2)N2CCN(C)CC2)cc1OC (centres undefined) | – | – | – | – | – | Reduction (Rattus norvegicus [8]): 7%; Reduction (Rattus norvegicus [9]): 4%
6 | Cc1cnsc1C(c1ccccc1Cl)N1CCN(C)CC1 (centres undefined) | – | 90 | 80% | 44 | 10 | MED (Rattus norvegicus [10]): 20; Reduction (Rattus norvegicus [5]): 1%; Reduction (Rattus norvegicus [7]): 16%; therapeutic safety margin (minimum lethal dose / MED) [11]: < 20
7 | Cc1cc(C(SCCN(C)C)c2ccc(C(C)C)cc2)sn1 (centres undefined) | – | 55 | 36% | – | – | –
8 | CCCCOc1ccccc1C(c1cc(C)ns1)N1CCN(C)CC1 (centres undefined) | – | 67 | 74% | 32 | 57 | –
9 | Cc1cc(C(c2ccc(C(C)(C)C)cc2)N2CCN(C)CC2)sn1 (centres undefined) | 25 | 20 | – | – | – | –
10 | Cc1cc(C(c2ccc(C(C)C)cc2)C2CCN(C)CC2)sn1 (centres undefined) | – | 42 | 45% | 12 | 32 | –
11 | Cc1cc(C(c2cccc(Cl)c2)N2CCN(C)CC2)sn1 (centres undefined) | – | 41 | 33% | – | – | –
12 | Cc1noc(C)c1C(c1ccc(C(C)C)cc1)N1CC[N+](C)(C)CC1 (centres undefined) | 1 | 28 | – | – | – | –
13 | Cc1cc(C(c2cccc(C(F)(F)F)c2)N2CCN(C)CC2)sn1 (centres undefined) | 8 | 30 | – | – | – | –
14 | CCc1ccccc1C(c1cc(C)ns1)N1CCN(C)CC1 (centres undefined) | – | 88 | 81% | 71 | – | –
15 | Cc1cc(C(c2ccccc2F)N2CCN(C)CC2)sn1 (centres undefined) | – | – | – | – | – | Reduction (Rattus norvegicus [8]): 25%; Reduction (Rattus norvegicus [9]): 57%
16 | Cc1cc(C(OCCN(C)C)c2ccc(C(C)C)cc2)sn1 (centres undefined) | – | 41 | 45% | 3 | 36 | –
17 | Cc1cc(C(c2ccc(C3CCCCC3)cc2)N2CCN(C)CC2)sn1 (centres undefined) | – | 73 | 64% | 7 | – | –
18 | Cc1noc(C)c1C(c1ccccc1Cl)N1CCN(C)CC1 (centres undefined) | – | 41 | 52% | 7 | 6 | –
19 | COc1ccc(C(c2cc(C)ns2)N2CCN(C)CC2)cc1 (centres undefined) | – | – | – | – | – | Reduction (Rattus norvegicus [8]): 0%; Reduction (Rattus norvegicus [9]): 23%
20 | Cc1ccccc1C(c1sncc1C)N1CCN(C)CC1 (centres undefined) | – | 64 | 72% | – | – | –

Row | Structure (SMILES) | Reduction (Rattus norvegicus [1]) [%] | Reduction (Rattus norvegicus [2]) [%] | Reduction (Rattus norvegicus [3]) | Reduction (Rattus norvegicus [4]) [%] | Reduction (Rattus norvegicus [6]) [%] | also measured
21 | Cc1cc(C(c2ccc(C(C)C)cc2)N2CCOCC2)sn1 (centres undefined) | 7 | 10 | – | – | – | –
22 | CCOc1ccccc1C(c1cc(C)ns1)N1CCN(C)CC1 (centres undefined) | 25 | 35 | – | – | – | –
23 | CCc1ccc(C(c2ccns2)N2CCN(C)CC2)cc1 (centres undefined) | 32 | – | 74% and 58% | – | – | MED (Rattus norvegicus [10]): 10; therapeutic safety margin (minimum lethal dose / MED) [11]: < 20
24 | Cc1cc(C(c2ccccc2)N2CCN(Cc3ccccc3)CC2)sn1 (centres undefined) | – | – | – | – | – | Reduction (Rattus norvegicus [8]): 26%; Reduction (Rattus norvegicus [9]): 56%
25 | Cc1nc(C)c(C(c2ccccc2Cl)N2CCN(C)CC2)s1 (centres undefined) | – | 79 | 78% | – | – | –
26 | Cc1cc(C(c2ccccc2C(C)C)N2CCN(C)CC2)sn1 (centres undefined) | – | – | – | 36 | 9 | –
27 | Cc1cc(C(c2ccc(C(C)C)cc2)N2CCCCC2)sn1 (centres undefined) | 16 | 1 | – | – | – | –
28 | Cc1cc(C(Nc2cccnc2)c2ccc(C(C)C)cc2)sn1 (centres undefined) | 16 | 5 | – | – | – | –
29 | Cc1ccc(C(c2cc(C)ns2)N2CCN(C)CC2)cc1 (centres undefined) | 9 | – | – | – | – | –
30 | Cc1cc(C(c2ccc(C)c(C)c2)N2CCN(C)CC2)sn1 (centres undefined) | 11 | 1 | – | – | – | –
31 | Cc1noc(C)c1C(OC1CCNCC1)c1ccc(C(C)C)cc1 (centres undefined) | – | 23 | 45% | 4 | 8 | –
32 | Cc1cc(C(c2ccc(Oc3ccccc3)cc2)N2CCN(C)CC2)sn1 (centres undefined) | – | 59 | 42% | 17 | 25 | –
33 | Cc1cc(C(c2ccc(C(C)C)cc2)N2CC(C)NC(C)C2)sn1 (centres undefined) | 16 | 32 | – | – | – | –
34 | Cc1cc(C(c2ccc(C(C)C)cc2)N2CCN(CCO)CC2)sn1 (centres undefined) | – | 73 | 73% | 67 | 14 | MED (Rattus norvegicus [10]): 15; Reduction (Rattus norvegicus [5]): 0%; Reduction (Rattus norvegicus [7]): 23%; therapeutic safety margin (minimum lethal dose / MED) [11]: 20
35 | CN1CCN(C(c2ccccc2)c2ccccn2)CC1 (centres undefined) | – | 74 | 81% | 22 | 16 | –
36 | CCc1ccc(C(c2sncc2C)N2CCN(CCO)CC2)cc1 (centres undefined) | – | – | – | 45 | 51 | Reduction (Rattus norvegicus [5]): 3%; Reduction (Rattus norvegicus [7]): 15%
37 | Cc1cc(C(c2ccccc2OC(C)C)N2CCN(C)CC2)sn1 (centres undefined) | – | 86 | 83% | – | – | –
38 | Cc1cc(C(N)c2ccc(C(C)C)cc2)sn1 (centres undefined) | – | – | – | – | – | Reduction (Rattus norvegicus [8]): 34%; Reduction (Rattus norvegicus [9]): 9%
39 | COc1cccc(C(c2cc(C)ns2)N2CCN(C)CC2)c1 (centres undefined) | – | – | – | – | – | Reduction (Rattus norvegicus [8]): 3%; Reduction (Rattus norvegicus [9]): 2%
40 | Cc1cc(C(O)(c2ccc(C(C)C)cc2)C2CCN(C)CC2)sn1 (centres undefined) | – | 85 | 67% | 57 | 57 | Reduction (Rattus norvegicus [5]): 25%; Reduction (Rattus norvegicus [7]): 28%

Row | Structure (SMILES) | Reduction (Rattus norvegicus [1]) [%] | Reduction (Rattus norvegicus [2]) [%] | Reduction (Rattus norvegicus [3]) | Reduction (Rattus norvegicus [4]) [%] | Reduction (Rattus norvegicus [6]) [%] | also measured
41 | Cc1ccccc1C(c1c(C)noc1C)N1CCNCC1 (centres undefined) | – | 80 | 76% | 26 | 21 | Reduction (Rattus norvegicus [5]): 46%; Reduction (Rattus norvegicus [7]): 2%
42 | Cc1cc(C(c2ccc(OC(C)C)cc2)N2CCN(C)CC2)sn1 (centres undefined) | – | 31 | 33% | – | – | –
43 | CC(C)c1ccc(C(c2ccns2)N2CCN(CCO)CC2)cc1 (centres undefined) | – | 89 | 74% | 80 | 49 | MED (Rattus norvegicus [10]): 5; therapeutic safety margin (minimum lethal dose / MED) [11]: 40
44 | Cc1cc(C(c2ccc(F)cc2)N2CCN(C)CC2)sn1 (centres undefined) | 11 | 15 | – | – | – | –
45 | Cc1cnsc1C(c1ccc(CC(C)C)cc1)N1CCN(CCO)CC1 (centres undefined) | – | 97 | 85% | 86 | 81 | MED (Rattus norvegicus [10]): 6; Reduction (Rattus norvegicus [5]): 48%; Reduction (Rattus norvegicus [7]): 48%
46 | Cc1cc(C(c2ccc(C(C)C)cc2)N2CCN(S(C)(=O)=O)CC2)sn1 (centres undefined) | 19 | 3 | – | – | – | –
47 | Cc1noc(C)c1C(OC1CCCN(C)C1)c1ccc(C(C)C)cc1 (centres undefined) | – | 52 | 79% | 38 | 16 | Reduction (Rattus norvegicus [5]): 12%; Reduction (Rattus norvegicus [7]): 32%
48 | Cc1cc(C(c2ccc(C(C)C)cc2)N2CCN(C(=O)c3ccccc3)CC2)sn1 (centres undefined) | 26 | 16 | – | – | – | –
49 | CN1CCN(C(c2ccccc2Cl)c2nccn2C)CC1 (centres undefined) | – | – | – | – | – | Reduction (Rattus norvegicus [8]): 53%; Reduction (Rattus norvegicus [9]): 64%
50 | CCCCCc1ccc(C(c2ccns2)N2CCN(C)CC2)cc1 (centres undefined) | – | – | – | 26 | 23 | Reduction (Rattus norvegicus [8]): 87%; Reduction (Rattus norvegicus [9]): 85%
51 | Cc1cc(C(c2cccc([N+](=O)[O-])c2)N2CCN(C)CC2)sn1 (centres undefined) | 2 | 17 | – | – | – | –
52 | Cc1cc(C(c2ccc(OCc3ccccc3)cc2)N2CCN(C)CC2)sn1 (centres undefined) | 11 | 34 | – | – | – | –
53 | Cc1noc(C)c1C(c1ccccc1Cl)N1CCNCC1 (centres undefined) | – | 97 | 87% | 14 | 62 | –
54 | Cc1cccc(C(c2cc(C)ns2)N2CCN(C)CC2)c1 (centres undefined) | 26 | 22 | – | – | – | –
55 | Cc1cc(C(c2ccc(C(C)C)cc2)N2CCNCC2)sn1 (stereo in doubt; 66) | – | 73 | 68% | 59 | 23 | Reduction (Rattus norvegicus [5]): 4%; Reduction (Rattus norvegicus [7]): 38%
56 | CN1CCN(C(c2ccccc2)c2ccc(Cl)cc2)CC1 (centres undefined) [CHLORCYCLIZINE] | – | – | – | – | – | MED (Rattus norvegicus [10]): 15; therapeutic safety margin (minimum lethal dose / MED) [11]: 10
57 | CCOC(=O)C(C)(C)Oc1ccc(Cl)cc1 [CLOFIBRATE] | – | – | – | – | – | MED (Rattus norvegicus [10]): 200
58 | CC(C)OC(=O)C(C)(C)Oc1ccc(C(=O)c2ccc(Cl)cc2)cc1 [FENOFIBRATE] | – | – | – | – | – | MED (Rattus norvegicus [10]): 200
59 | O=C(O)c1cccnc1 [NIACIN] | – | – | – | – | – | MED (Rattus norvegicus [10]): 400
